Laboratory results as given in ChEMBL document CHEMBL1125826, “Synthesis and biological activity of 5-amino- and 5-hydroxyquinolones, and the overwhelming influence of the remote N1-substituent in determining the structure-activity relationship” (1991).
≈ marks a conversion by molar mass, not a printed value.

Experiments:
Assay type in all cases: functional
[1] = target: DNA gyrase (Escherichia coli) (UniProt P0AES6+P0AES4); experiment: Minimum inhibitory concentration against Escherichia coli DNA-gyrase in supercoiling assay
Enterobacter cloacae = experiment: Antibacterial activity was determined against gram negative organism, Enterobacter cloacae MA2646; conditions: Enterobacter cloacae; read-out: MIC
Escherichia coli [2] = experiment: Antibacterial activity was determined against gram negative organism, Escherichia coli vogel; conditions: Escherichia coli; read-out: MIC
Procedure, shortened: (§1)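 MIC (µg/mL) by standard microtitration against a panel of 10 Gram-positive and Gram-negative organisms; values averaged from multiple experiments.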

Escherichia coli [3] = experiment: The in vivo potency was determined in female charles river CD-1 mice infected with Escherichia coli after peroral administration; conditions: Escherichia coli, po; read-out: PD50
Procedure, shortened: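 Acute lethal systemic infection in female CD-1 mice, 16 mice per route; single dose given orally by gavage at the time of challenge; median protective dose (PD50, mg/kg) determined.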

Escherichia coli [4] = experiment: The in vivo potency was determined in female charles river CD-1 mice infected with Escherichia coli after sc administration; conditions: Escherichia coli, sc; read-out: PD50
Procedure, shortened: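 Acute lethal systemic infection in female CD-1 mice, 16 mice per route; single subcutaneous dose given at the time of challenge; median protective dose (PD50, mg/kg) determined.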

Bacteria [5] = experiment: MIC ratio measured as the mean MICs of gram-negative bacteria
Procedure, shortened: (§2)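 Geometric mean of the microtitration MICs (µg/mL) over the Gram-negative organisms, and separately over the Gram-positive organisms, of the 10-strain panel; individual MICs averaged from multiple experiments.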

Bacteria [6] = experiment: MIC ratio measured as the mean MICs of gram-positive bacteria; procedure, shortened: as §2
Klebsiella pneumoniae = experiment: Antibacterial activity was determined against gram negative organism, Klebsiella pneumoniae MGH-2; conditions: Klebsiella pneumoniae; read-out: MIC; procedure, shortened: as §1
Pseudomonas aeruginosa = experiment: Antibacterial activity was determined against gram negative organism, Pseudomonas aeruginosa UI-18; conditions: Pseudomonas aeruginosa; read-out: MIC; procedure, shortened: as §1
Bacteria [7] = experiment: Antibacterial activity was determined against gram negative organism, Providencia rettgeri. M1771; conditions: Bacteria; read-out: MIC; procedure, shortened: as §1
Staphylococcus aureus [8] = experiment: Antibacterial activity was determined against gram positive organism, Staphylococcus aureus H228; conditions: Staphylococcus aureus; read-out: MIC; procedure, shortened: as §1
Streptococcus pneumoniae = experiment: Antibacterial activity was determined against gram positive organism, Streptococcus pneumoniae SV-1; conditions: Streptococcus pneumoniae; read-out: MIC; procedure, shortened: as §1
Enterococcus faecalis = experiment: Antibacterial activity was determined against gram positive organism, Streptococcus faecalis MGH-2; conditions: Enterococcus faecalis; read-out: MIC; procedure, shortened: as §1
Staphylococcus aureus [9] = experiment: Antibacterial activity was determined against gram positive organism, Staphylococcus aureus UC76; procedure, shortened: as §1
Streptococcus pyogenes = experiment: Antibacterial activity was determined against gram positive organism, Streptococcus pyogenes C203; conditions: Streptococcus pyogenes; read-out: MIC; procedure, shortened: as §1
[10] = Staphylococcus aureus, read-out: MIC

| Compound | MIC [1] [µg/mL] | MIC (Enterobacter cloacae) [µg/mL] | MIC (Escherichia coli [2]) [µg/mL] | ED50 (Escherichia coli [3]) [mg/kg] | ED50 (Escherichia coli [4]) [mg/kg] | Geometric mean MIC over Gram-negative bacteria (µg/mL) (Bacteria [5]) | Geometric mean MIC over Gram-positive bacteria (µg/mL) (Bacteria [6]) | MIC (Klebsiella pneumoniae) [µg/mL] | MIC (Pseudomonas aeruginosa) [µg/mL] | MIC (Bacteria [7]) [µg/mL] | MIC (Staphylococcus aureus [8]) [µg/mL] | MIC (Streptococcus pneumoniae) [µg/mL] | MIC (Enterococcus faecalis) [µg/mL] | MIC (Staphylococcus aureus [9]; [10]) [µg/mL] | MIC (Streptococcus pyogenes) [µg/mL] | MIC (Staphylococcus aureus [9]) [µg/mL] |
| --- | --- | --- | --- | --- | --- | --- | --- | --- | --- | --- | --- | --- | --- | --- | --- | --- |
| CC1COc2c(N3CCC(N)C3)c(F)c(N)c3c(=O)c(C(=O)O)cn1c23 (stereo unspecified) | 2.5 (≈ 6.9 µM) | 0.8 (≈ 2.21 µM) | 0.4 (≈ 1.1 µM) | > 100 | 23 | 0.8 | 0.7 | 0.4 (≈ 1.1 µM) | 1.6 (≈ 4.42 µM) | 1.6 (≈ 4.42 µM) | 0.8 (≈ 2.21 µM) | 0.8 (≈ 2.21 µM) | 0.8 (≈ 2.21 µM) | 0.2 (≈ 0.552 µM) | 1.6 (≈ 4.42 µM) |  |
| CCNCC1CCN(c2cc3c(cc2F)c(=O)c(C(=O)O)cn3C2CC2)C1 (stereo unspecified) | 1 (≈ 2.68 µM) | 0.4 (≈ 1.07 µM) | 0.2 (≈ 0.536 µM) | 35 | 2 | 0.46 | 0.1 | 0.2 (≈ 0.536 µM) | 1.6 (≈ 4.28 µM) | 0.8 (≈ 2.14 µM) | 0.4 (≈ 1.07 µM) | 0.2 (≈ 0.536 µM) | 0.2 (≈ 0.536 µM) | 0.013 (≈ 0.0348 µM) | 0.05 (≈ 0.134 µM) |  |
| O=C(O)c1cn(C2CC2)c2c(Cl)c(N3CCNCC3)c(F)cc2c1=O | 0.5 (≈ 1.37 µM) | 0.025 (≈ 0.0683 µM) | 0.025 (≈ 0.0683 µM) | 0.8 | 0.4 | 0.066 | 0.13 | 0.05 (≈ 0.137 µM) | 0.4 (≈ 1.09 µM) | 0.1 (≈ 0.273 µM) | 0.1 (≈ 0.273 µM) | 0.1 (≈ 0.273 µM) | 0.4 (≈ 1.09 µM) | 0.05 (≈ 0.137 µM) | 0.2 (≈ 0.547 µM) |  |
| Nc1c(F)c(N2CCNCC2)cc2c1c(=O)c(C(=O)O)cn2C1CC1 | 1 (≈ 2.89 µM) | 0.013 (≈ 0.0375 µM) | 0.013 (≈ 0.0375 µM) | 4 | 0.3 | 0.038 | 0.087 | 0.025 (≈ 0.0722 µM) | 0.8 (≈ 2.31 µM) | 0.025 (≈ 0.0722 µM) | 0.1 (≈ 0.289 µM) | 0.1 (≈ 0.289 µM) | 0.1 (≈ 0.289 µM) | 0.025 (≈ 0.0722 µM) | 0.2 (≈ 0.577 µM) |  |
| CCNCC1CCN(c2cc3c(c(N)c2F)c(=O)c(C(=O)O)cn3C2CC2)C1 (stereo unspecified) | 1 (≈ 2.57 µM) | 0.1 (≈ 0.257 µM) | 0.1 (≈ 0.257 µM) | 90 | 3 | 0.26 | 0.057 | 0.2 (≈ 0.515 µM) | 0.8 (≈ 2.06 µM) | 0.8 (≈ 2.06 µM) | 0.2 (≈ 0.515 µM) | 0.05 (≈ 0.129 µM) | 0.025 (≈ 0.0644 µM) | 0.025 (≈ 0.0644 µM) | 0.1 (≈ 0.257 µM) |  |
| CC1COc2c(N3CCC(N)C3)c(F)cc3c(=O)c(C(=O)O)cn1c23 (stereo unspecified) | 0.75 (≈ 2.16 µM) | 0.4 (≈ 1.15 µM) | 0.4 (≈ 1.15 µM) | 29 | 2 | 0.46 | 0.53 | 0.4 (≈ 1.15 µM) | 0.4 (≈ 1.15 µM) | 0.8 (≈ 2.3 µM) | 1.6 (≈ 4.61 µM) | 0.8 (≈ 2.3 µM) | 1.6 (≈ 4.61 µM) |  | 0.2 (≈ 0.576 µM) | 0.1 (≈ 0.288 µM) |
| CCNCC1CCN(c2c(F)c(N)c3c(=O)c(C(=O)O)cn4c3c2OCC4C)C1 (stereo unspecified) | 7.5 (≈ 18.5 µM) | 1.6 (≈ 3.96 µM) | 0.8 (≈ 1.98 µM) | > 100 | 8 | 2.09 | 0.26 | 0.8 (≈ 1.98 µM) | 12.5 (≈ 30.9 µM) | 3.1 (≈ 7.66 µM) | 0.8 (≈ 1.98 µM) | 0.4 (≈ 0.989 µM) | 0.4 (≈ 0.989 µM) | 0.1 (≈ 0.247 µM) | 0.1 (≈ 0.247 µM) |  |
| CCn1cc(C(=O)O)c(=O)c2cc(F)c(N3CCNCC3)c(F)c21 | 2.5 (≈ 7.41 µM) | 0.1 (≈ 0.296 µM) | 0.1 (≈ 0.296 µM) |  |  | 0.17 | 1.58 | 0.1 (≈ 0.296 µM) | 0.8 (≈ 2.37 µM) | 0.2 (≈ 0.593 µM) | 1.6 (≈ 4.74 µM) | 3.1 (≈ 9.19 µM) | 1.6 (≈ 4.74 µM) |  | 3.1 (≈ 9.19 µM) | 0.4 (≈ 1.19 µM) |
| CCn1cc(C(=O)O)c(=O)c2cc(F)c(N3CCC(N)C3)cc21 (stereo unspecified) | 2.5 (≈ 7.83 µM) | 0.1 (≈ 0.313 µM) | 0.1 (≈ 0.313 µM) |  |  | 0.13 | 0.4 | 0.2 (≈ 0.626 µM) | 0.8 (≈ 2.51 µM) | 0.2 (≈ 0.626 µM) | 0.8 (≈ 2.51 µM) | 0.4 (≈ 1.25 µM) | 0.8 (≈ 2.51 µM) |  | 0.4 (≈ 1.25 µM) | 0.1 (≈ 0.313 µM) |
